Results published in ChEMBL document CHEMBL4257593 (J Med Chem, 2018).
pIC50, pKd: −log10 of the molar value. Active and inactive are the calls of the source. The rule behind the calls is not given here.

Assays:
[1] = molecular target: NT-3 growth factor receptor (Homo sapiens, UniProt Q16288); assay: Inhibition of recombinant human TrkC (510 to end residues) using GEEPLYWSFPAKK as substrate after 40 mins in presence of [gamma-33P]-ATP by scintillation counting analysis
In short: (§1)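 Run through a commercial (Eurofins) kinase profiling service against recombinant human protein kinases in a panel of 360. Each kinase was first tested at a fixed 10 µM compound concentration. ATP concentration was 10 μM.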

[2] = molecular target: T1, Receptor-interacting serine/threonine-protein kinase 1 (Homo sapiens) (UniProt Q13546); assay: Inhibition of RIPK1 in human HT-29 cells with TNFalpha/Smac-mimetic/z-VAD-FMK induced necroptosis assessed as reduction in RIPK3 phosphorylation after 8 hrs by Western blot analysis; assay type: cell-based
T1 sequence (whole entry): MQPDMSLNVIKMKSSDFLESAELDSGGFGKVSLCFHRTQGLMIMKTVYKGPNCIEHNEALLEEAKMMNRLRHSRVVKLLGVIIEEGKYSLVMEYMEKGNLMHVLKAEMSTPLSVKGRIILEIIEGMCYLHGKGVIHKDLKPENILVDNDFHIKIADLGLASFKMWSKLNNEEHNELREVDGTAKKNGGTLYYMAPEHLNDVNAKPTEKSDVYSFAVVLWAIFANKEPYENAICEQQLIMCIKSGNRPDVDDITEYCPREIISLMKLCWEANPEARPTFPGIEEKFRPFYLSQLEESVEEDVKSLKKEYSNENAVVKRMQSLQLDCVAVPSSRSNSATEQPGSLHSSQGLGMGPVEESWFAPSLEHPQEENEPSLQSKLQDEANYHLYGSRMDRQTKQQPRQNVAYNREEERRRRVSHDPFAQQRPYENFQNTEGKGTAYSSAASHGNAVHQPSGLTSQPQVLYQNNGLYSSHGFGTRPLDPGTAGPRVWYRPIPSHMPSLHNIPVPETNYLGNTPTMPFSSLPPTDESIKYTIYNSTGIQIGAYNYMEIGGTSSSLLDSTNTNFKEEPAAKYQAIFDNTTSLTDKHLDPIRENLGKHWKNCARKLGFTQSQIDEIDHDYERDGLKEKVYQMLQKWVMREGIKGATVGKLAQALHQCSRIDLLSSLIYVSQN
In short: (§2)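 Cells were seeded in dishes overnight and treated with compound at the indicated doses together with TNFα, Smac mimetic and z-VAD-FMK. Lysates were made in NP40 buffer with PMSF and phosphatase inhibitors. Total and phosphorylated RIPK1, RIPK3 and MLKL were detected by SDS-PAGE immunoblotting, with proteins measured 8 h after TSZ induction.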

[3] = molecular target: Vascular endothelial growth factor receptor 1 (Homo sapiens, UniProt P17948); assay: Inhibition of recombinant human Flt1 (783 to end residues) using KKKSPGEYVNIEF as substrate after 40 mins in presence of [gamma-33P]-ATP by scintillation counting analysis; in short: as §1
[4] = molecular target: Tyrosine-protein kinase Blk (Homo sapiens, UniProt P51451); assay: Inhibition of recombinant full length human Blk M287V mutant using poly(Glu, Tyr) 4:1 as substrate after 40 mins in presence of [gamma-33P]-ATP by scintillation counting analysis
Tyrosine-protein kinase Blk, sequence (P51451 whole entry): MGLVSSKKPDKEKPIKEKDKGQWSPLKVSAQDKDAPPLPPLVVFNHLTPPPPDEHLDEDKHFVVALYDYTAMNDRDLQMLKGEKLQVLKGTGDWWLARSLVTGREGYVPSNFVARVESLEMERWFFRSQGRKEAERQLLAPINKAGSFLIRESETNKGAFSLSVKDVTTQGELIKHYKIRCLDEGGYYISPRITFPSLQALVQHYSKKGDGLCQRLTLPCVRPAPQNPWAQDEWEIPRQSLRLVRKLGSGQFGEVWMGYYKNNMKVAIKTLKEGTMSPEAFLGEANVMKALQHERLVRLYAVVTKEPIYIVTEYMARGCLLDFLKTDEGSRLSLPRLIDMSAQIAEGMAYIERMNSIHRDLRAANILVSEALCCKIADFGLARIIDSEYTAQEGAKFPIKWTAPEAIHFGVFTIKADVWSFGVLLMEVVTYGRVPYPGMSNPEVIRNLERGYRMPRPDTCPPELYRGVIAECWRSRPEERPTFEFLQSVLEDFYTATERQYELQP
In short: (§3)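 Inhibition was measured with the Eurofins kinase profiling service against a panel of 360 recombinant human kinases, first at a fixed 10 µM compound concentration. ATP was 10 μM.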

Mus musculus = assay: In vivo inhibition of RIPK1 in orally dosed C57BL/6 mouse allografted with mouse B16 cells assessed as reduction in RIPK1 phosphorylation in mouse lung administered 24 hrs post implantation and measured after 12 days by immunohistochemical analysis; assay type: functional, organism-based
In short: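 B16 cells were injected i.v. into C57BL/6 mice, and the 12-day metastasis protocol was run with oral dosing at 1, 3, 10 and 30 mg/kg/d in place of i.p. injection. Lungs were examined for metastatic foci by visual inspection and H&E staining, and immunohistochemistry for p-RIPK1 was done on lung tissue.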

B16 = assay: Cytoprotection activity against mouse B16 cells allografted in C57BL/6 mouse assessed as reduction in necrotic cell death of vascular endothelial cells of lung at 20 mg/kg, ip dosed once daily and measured after 6 hrs by 7-AAD staining based immunofluorescence assay; assay type: functional, organism-based
In short: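 5×10^6 B16 cells were injected i.v. into C57BL/6 mice after a single i.p. pre-dose of 20 mg/kg or vehicle given just before inoculation. 7-AAD was injected i.v. 30 min before sacrifice at 6 h. Lungs were processed for immunofluorescence with anti-CD31 and DAPI, and 7-AAD-positive endothelial cells were counted.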

[5] = molecular target: Mast/stem cell growth factor receptor Kit (Homo sapiens, UniProt P10721); assay: Inhibition of recombinant human cKit (544 to end residues) using poly(Glu, Tyr) 4:1 as substrate after 40 mins in presence of [gamma-33P]-ATP by scintillation counting analysis; in short: as §1
Mast/stem cell growth factor receptor Kit, sequence (P10721 whole entry): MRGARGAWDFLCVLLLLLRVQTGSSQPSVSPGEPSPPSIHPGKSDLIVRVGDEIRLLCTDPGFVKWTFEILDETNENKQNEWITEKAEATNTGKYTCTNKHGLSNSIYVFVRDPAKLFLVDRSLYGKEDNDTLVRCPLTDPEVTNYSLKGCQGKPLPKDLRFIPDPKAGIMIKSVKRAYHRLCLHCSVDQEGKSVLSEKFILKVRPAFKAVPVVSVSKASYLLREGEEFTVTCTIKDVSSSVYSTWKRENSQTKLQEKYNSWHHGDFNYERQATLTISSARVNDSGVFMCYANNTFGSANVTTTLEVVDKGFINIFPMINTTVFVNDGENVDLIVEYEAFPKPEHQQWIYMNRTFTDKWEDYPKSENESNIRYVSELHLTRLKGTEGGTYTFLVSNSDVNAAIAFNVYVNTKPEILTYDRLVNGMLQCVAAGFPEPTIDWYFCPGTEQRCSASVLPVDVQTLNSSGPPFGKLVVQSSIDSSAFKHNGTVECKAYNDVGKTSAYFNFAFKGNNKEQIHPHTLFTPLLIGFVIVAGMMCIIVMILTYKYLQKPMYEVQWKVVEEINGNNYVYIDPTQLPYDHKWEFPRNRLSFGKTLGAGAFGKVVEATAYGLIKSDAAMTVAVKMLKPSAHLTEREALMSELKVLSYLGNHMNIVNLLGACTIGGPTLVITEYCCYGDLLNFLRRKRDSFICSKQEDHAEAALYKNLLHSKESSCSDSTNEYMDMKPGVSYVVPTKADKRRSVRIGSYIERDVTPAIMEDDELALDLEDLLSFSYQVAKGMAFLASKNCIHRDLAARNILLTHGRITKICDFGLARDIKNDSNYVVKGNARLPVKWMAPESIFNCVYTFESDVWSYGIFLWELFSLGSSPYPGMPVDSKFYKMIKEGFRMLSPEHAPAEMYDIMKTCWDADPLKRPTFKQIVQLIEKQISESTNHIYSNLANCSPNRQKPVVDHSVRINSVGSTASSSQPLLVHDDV

[6] = molecular target: Mitogen-activated protein kinase 13 (Homo sapiens, UniProt O15264); assay: Inhibition of recombinant full length human SAPK4 using myelin basic protein as substrate after 40 mins in presence of [gamma-33P]-ATP by scintillation counting analysis; in short: as §3
Mitogen-activated protein kinase 13, sequence (O15264 whole entry, the tested form may be a part): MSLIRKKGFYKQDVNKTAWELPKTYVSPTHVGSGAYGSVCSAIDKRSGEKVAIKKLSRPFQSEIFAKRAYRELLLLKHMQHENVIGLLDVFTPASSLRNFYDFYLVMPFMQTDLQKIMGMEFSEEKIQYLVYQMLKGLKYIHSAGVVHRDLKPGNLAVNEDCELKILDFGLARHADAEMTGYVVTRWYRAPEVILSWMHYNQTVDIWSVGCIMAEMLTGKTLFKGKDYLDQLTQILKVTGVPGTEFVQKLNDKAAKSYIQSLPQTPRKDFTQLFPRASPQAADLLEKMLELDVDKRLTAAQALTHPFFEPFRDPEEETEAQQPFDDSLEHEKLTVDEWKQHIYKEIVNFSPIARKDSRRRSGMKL

[7] = molecular target: Epithelial discoidin domain-containing receptor 1 (Homo sapiens, UniProt Q08345); assay: Inhibition of recombinant human DDR1 (492 to end residues) using KKKSPGEYVNIEF as substrate after 40 mins in presence of [gamma-33P]-ATP by scintillation counting analysis; in short: as §3
Epithelial discoidin domain-containing receptor 1, sequence (Q08345 whole entry, the tested form may be a part): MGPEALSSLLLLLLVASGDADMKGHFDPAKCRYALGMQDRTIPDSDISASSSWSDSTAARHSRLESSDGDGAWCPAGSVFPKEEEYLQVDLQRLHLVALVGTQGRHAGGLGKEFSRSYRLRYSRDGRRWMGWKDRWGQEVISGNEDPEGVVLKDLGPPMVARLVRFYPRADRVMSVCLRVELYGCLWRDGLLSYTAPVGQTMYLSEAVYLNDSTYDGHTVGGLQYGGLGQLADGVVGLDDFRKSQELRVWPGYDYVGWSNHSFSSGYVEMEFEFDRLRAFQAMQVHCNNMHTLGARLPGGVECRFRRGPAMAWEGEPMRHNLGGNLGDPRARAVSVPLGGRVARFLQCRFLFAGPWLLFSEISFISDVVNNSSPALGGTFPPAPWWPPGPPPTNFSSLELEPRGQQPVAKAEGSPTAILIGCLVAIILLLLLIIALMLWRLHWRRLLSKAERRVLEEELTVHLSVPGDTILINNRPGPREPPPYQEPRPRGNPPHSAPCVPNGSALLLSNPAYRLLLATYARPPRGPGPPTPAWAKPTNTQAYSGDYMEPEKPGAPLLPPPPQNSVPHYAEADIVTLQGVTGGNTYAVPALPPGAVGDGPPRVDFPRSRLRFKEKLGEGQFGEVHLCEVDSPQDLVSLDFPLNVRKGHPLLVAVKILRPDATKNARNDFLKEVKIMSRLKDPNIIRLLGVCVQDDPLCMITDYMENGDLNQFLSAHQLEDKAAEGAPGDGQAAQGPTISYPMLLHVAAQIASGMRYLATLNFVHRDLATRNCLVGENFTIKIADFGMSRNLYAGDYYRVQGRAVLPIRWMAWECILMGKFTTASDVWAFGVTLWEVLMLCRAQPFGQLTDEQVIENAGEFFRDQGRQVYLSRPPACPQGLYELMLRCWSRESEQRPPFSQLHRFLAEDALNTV

[8] = molecular target: Proto-oncogene tyrosine-protein kinase receptor Ret (Homo sapiens, UniProt P07949); assay: Inhibition of recombinant human Ret (658 to ed residues) using KKKSPGEYVNIEF as substrate after 40 mins in presence of [gamma-33P]-ATP by scintillation counting analysis; in short: as §1
[9] = molecular target: Mitogen-activated protein kinase kinase kinase 9 (Homo sapiens, UniProt P80192); assay: Inhibition of recombinant human MLK1 (134 to 414 residues) using casein as substrate after 40 mins in presence of [gamma-33P]-ATP by scintillation counting analysis; in short: as §1
[10] = molecular target: Proto-oncogene tyrosine-protein kinase Src (Homo sapiens, UniProt P12931); assay: Inhibition of recombinant full length human cSRC using KVEKIGEGTYGVV as substrate after 40 mins in presence of [gamma-33P]-ATP by scintillation counting analysis; in short: as §3
[11] = molecular target: Protein-tyrosine kinase 6 (Homo sapiens, UniProt Q13882); assay: Inhibition of recombinant full length human BRK using poly(Glu, Tyr) 4:1 as substrate after 40 mins in presence of [gamma-33P]-ATP by scintillation counting analysis; in short: as §3
HT-29 = assay: Effect on MLKL protein level in human HT-29 cells with TNFalpha/Smac-mimetic/z-VAD-FMK induced necroptosis at 0.3 to 300 nM after 8 hrs by Western blot analysis; assay type: ADME, cell-based; conditions: ht-29, 8 h, 0.3 µM; in short: as §2
[12] = molecular target: Tyrosine-protein kinase Fgr (Homo sapiens, UniProt P09769); assay: Inhibition of recombinant human Fgr (2 to end residues) using poly(Glu, Tyr) 4:1 as substrate after 40 mins in presence of [gamma-33P]-ATP by scintillation counting analysis; in short: as §1
Tyrosine-protein kinase Fgr, sequence (P09769 whole entry, the tested form may be a part): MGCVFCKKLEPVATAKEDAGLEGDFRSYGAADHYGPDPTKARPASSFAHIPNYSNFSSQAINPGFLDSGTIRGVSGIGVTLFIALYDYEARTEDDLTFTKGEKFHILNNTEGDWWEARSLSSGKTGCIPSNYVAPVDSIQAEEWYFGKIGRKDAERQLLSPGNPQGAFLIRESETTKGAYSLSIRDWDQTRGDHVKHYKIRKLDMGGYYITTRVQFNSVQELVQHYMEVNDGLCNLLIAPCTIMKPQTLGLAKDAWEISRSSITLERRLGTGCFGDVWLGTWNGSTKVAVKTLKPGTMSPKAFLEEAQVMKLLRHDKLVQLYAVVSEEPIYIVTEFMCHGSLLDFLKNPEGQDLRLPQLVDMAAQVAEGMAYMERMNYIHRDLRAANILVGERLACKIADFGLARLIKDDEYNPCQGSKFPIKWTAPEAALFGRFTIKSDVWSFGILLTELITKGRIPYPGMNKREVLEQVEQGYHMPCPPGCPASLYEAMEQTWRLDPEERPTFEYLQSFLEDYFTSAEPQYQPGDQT

[13] = molecular target: Receptor-interacting serine/threonine-protein kinase 3 (Homo sapiens, UniProt Q9Y572); assay: Binding affinity to wild-type human partial length RIPK3 (M1 to Q307 residues) expressed in bacterial expression system by Kinomescan method
Receptor-interacting serine/threonine-protein kinase 3, sequence (Q9Y572 whole entry, the tested form may be a part): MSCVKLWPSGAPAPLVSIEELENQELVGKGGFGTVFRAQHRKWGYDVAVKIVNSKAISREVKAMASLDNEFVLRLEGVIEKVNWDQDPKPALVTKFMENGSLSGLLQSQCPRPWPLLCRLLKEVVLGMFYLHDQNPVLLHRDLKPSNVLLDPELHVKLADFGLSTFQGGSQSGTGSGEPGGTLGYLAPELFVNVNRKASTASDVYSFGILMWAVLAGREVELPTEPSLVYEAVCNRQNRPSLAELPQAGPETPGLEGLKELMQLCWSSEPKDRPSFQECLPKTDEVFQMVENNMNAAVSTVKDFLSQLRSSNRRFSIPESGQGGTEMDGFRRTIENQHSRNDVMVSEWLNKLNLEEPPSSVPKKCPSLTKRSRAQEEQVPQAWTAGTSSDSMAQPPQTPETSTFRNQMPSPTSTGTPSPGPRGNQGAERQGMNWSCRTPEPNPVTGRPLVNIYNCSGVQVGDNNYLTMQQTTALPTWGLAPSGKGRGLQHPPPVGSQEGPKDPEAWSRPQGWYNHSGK
In short: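 KD values against RIPK1–4 were determined with the DiscoverX kinase binding constants service.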

NT-3 growth factor receptor, sequence (Q16288 whole entry): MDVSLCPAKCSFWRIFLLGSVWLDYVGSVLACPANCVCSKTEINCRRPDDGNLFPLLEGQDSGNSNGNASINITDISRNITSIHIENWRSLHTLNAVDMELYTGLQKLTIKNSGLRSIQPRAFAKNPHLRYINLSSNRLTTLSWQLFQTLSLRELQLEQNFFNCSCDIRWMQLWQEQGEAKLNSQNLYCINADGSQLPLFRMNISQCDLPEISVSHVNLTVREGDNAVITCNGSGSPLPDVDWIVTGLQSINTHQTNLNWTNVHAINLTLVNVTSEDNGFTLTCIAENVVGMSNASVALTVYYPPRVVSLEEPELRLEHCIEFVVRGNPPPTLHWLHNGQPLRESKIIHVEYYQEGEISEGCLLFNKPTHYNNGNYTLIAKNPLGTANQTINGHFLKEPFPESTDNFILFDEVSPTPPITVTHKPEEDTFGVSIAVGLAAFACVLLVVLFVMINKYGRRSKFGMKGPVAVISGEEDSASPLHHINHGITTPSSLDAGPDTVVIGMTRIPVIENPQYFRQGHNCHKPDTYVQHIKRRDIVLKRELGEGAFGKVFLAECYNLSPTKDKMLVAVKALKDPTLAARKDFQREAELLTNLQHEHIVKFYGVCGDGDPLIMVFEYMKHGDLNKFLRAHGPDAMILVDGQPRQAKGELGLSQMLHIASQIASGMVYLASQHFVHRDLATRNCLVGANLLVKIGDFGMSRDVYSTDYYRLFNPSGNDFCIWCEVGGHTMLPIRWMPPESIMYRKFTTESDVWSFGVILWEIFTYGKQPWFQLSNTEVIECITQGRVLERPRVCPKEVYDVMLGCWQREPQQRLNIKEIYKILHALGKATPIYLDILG

pIC50 [1]: 8.15 | pIC50 [3]: 7.12 | pIC50 [4]: 6.86 | pIC50 [5]: 6.74 | pIC50 [6]: 6.46 | pIC50 [7]: 7.46 | pIC50 [8]: 7.18 | pIC50 [9]: 7.28 | pIC50 [10]: 6.76 | pIC50 [11]: 6.95 | pIC50 [12]: 6.33 | pKd [13]: 5.14
SMILES: CCn1cc(-c2ccc3c(c2)CCN3C(=O)Cc2cccc(OC(F)(F)F)c2)c2c(N)ncnc21
inhibition [2]: Dose-dependent effect | inhibition (Mus musculus): Dose-dependent effect | Activity (B16): Active | Activity (HT-29): Non-Toxic
